Reference: ChEMBL document CHEMBL1671641, “1,5-benzodiazepines, a novel class of hepatitis C virus polymerase nonnucleoside inhibitors” (Antimicrob Agents Chemother, 2008)

Legend:
Hepatitis C virus [1] = assay: Antiviral activity against Hepatitis C virus infected in cells assessed as log reduction in viral RNA level at 800 mg administered BID for 10 days; type: functional, Hepacivirus hominis
[2] = Inhibition of Dengue virus RNA-dependent RNA polymerase
How it was run: (§1)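 Each enzyme–compound pair was tested in duplicate over 0.8 to 100 μM, with 100 μM as the highest dose. Each run included a no-inhibitor control, a solvent dilution (0.016 to 2% DMSO) and the relevant reference inhibitor. Percent inhibition at 100 μM was recorded for polymerase γ.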

[3] = Cytotoxicity against CMV-Luc transfected human HuH7 cells after 5 days; type: cell-based, Huh-7; settings: CMV-Luc transfected HuH7 cells
[4] = Cytotoxicity against LTR-Luc transfected human MT4 cells […] after 3 days by ATPLite assay; type: cell-based
[5] = target: T1, DNA polymerase subunit gamma-1 (Homo sapiens, UniProt P54098); assay: Inhibition of human DNA polymerase gamma; how it was run: as §1
T1 sequence (P54098 whole entry): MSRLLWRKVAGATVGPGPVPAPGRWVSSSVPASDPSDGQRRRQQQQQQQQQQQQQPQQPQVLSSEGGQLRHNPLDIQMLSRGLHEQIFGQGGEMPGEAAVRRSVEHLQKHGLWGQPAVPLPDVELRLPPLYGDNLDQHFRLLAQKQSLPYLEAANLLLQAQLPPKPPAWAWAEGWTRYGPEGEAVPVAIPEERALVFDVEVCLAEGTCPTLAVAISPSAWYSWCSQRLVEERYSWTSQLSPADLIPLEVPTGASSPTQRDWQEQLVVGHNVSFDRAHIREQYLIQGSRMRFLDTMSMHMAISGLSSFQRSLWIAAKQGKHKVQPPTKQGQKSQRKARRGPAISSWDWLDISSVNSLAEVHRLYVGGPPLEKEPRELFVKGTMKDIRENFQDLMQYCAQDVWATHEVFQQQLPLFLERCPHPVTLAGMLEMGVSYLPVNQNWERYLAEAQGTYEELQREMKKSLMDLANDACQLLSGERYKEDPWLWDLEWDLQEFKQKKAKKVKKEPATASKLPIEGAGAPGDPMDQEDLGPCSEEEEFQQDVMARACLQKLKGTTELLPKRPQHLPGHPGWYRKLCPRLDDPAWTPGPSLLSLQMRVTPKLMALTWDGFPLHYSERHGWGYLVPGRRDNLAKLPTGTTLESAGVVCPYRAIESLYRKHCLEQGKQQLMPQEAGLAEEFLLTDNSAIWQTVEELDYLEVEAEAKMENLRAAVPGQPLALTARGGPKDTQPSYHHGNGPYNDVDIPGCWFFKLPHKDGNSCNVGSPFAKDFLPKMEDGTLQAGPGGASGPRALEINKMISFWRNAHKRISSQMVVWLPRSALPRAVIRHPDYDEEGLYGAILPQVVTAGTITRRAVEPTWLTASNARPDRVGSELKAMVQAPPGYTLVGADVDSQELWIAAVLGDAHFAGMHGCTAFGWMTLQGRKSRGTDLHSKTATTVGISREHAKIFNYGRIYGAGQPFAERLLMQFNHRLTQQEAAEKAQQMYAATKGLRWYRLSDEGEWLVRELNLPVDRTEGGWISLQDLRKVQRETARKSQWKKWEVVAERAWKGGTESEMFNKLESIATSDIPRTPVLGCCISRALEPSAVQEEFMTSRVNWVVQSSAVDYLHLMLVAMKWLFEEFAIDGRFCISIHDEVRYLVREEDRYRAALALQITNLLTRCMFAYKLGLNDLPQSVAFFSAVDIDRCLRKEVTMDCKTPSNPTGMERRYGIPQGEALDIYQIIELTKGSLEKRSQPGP

[6] = target: Human immunodeficiency virus type 1 reverse transcriptase (Human immunodeficiency virus 1, UniProt Q72547); assay: Inhibition of Human immunodeficiency virus 1 reverse transcriptase expressed in Escherichia coli by scintillation proximity assay
How it was run: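 N-terminal His6 HIV-1 RT was expressed in E. coli BL21(DE3), induced overnight at 37°C with 0.4 mM IPTG. The homodimer was purified by Ni-NTA and heparin chromatography. Activity was measured by scintillation proximity assay at 2.5 nM enzyme, with efavirenz as reference inhibitor.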

DNA polymerase beta = DNA polymerase beta (Homo sapiens, UniProt P06746); assay: Inhibition of human DNA polymerase beta; how it was run: as §1
[7] = target: T2, DNA polymerase alpha catalytic subunit (Homo sapiens, UniProt P09884); assay: Inhibition of human DNA polymerase alpha; how it was run: as §1
T2 sequence (P09884 whole entry): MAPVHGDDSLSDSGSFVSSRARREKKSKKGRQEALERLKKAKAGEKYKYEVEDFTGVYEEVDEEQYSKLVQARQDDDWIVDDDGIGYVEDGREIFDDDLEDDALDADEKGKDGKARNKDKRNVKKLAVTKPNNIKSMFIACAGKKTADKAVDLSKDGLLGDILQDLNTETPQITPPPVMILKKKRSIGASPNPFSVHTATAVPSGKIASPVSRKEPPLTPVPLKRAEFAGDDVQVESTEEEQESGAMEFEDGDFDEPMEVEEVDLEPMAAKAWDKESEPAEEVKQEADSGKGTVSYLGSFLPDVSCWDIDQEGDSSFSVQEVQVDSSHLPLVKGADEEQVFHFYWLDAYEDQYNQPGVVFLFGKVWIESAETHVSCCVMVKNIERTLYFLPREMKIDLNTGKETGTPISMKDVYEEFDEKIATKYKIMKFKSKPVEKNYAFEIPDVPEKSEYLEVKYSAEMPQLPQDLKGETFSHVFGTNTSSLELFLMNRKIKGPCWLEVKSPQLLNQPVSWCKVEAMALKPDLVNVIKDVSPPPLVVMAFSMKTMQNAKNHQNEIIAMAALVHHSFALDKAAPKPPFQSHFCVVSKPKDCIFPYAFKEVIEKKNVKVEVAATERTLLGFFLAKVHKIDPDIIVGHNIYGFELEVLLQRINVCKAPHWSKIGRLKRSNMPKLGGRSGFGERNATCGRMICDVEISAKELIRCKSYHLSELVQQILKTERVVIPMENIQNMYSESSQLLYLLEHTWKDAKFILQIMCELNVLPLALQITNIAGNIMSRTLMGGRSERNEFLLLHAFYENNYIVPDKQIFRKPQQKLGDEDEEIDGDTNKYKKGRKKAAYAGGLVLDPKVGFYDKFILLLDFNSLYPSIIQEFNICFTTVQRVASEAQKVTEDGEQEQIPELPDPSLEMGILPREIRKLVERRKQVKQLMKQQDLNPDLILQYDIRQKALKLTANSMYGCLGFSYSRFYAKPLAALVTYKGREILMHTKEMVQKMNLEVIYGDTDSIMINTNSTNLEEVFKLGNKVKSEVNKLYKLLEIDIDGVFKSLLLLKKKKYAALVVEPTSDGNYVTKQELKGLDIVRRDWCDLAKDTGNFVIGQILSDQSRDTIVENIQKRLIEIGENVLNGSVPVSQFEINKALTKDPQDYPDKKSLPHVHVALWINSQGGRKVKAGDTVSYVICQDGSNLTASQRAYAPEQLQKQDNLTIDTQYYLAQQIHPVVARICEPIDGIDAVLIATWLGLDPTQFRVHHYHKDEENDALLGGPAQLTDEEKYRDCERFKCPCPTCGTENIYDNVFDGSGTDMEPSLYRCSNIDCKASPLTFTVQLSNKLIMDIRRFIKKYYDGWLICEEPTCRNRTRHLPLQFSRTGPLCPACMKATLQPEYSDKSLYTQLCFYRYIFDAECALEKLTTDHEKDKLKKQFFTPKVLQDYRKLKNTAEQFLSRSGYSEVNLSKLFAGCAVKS

[8] = target: T3, DNA polymerase subunit gamma-1 (Homo sapiens) (UniProt P54098); assay: Inhibition of human DNA polymerase gamma at 100 uM; how it was run: as §1
T3 sequence (whole entry): T1 sequence (P54098 whole entry)

Hepatitis C virus [9] = assay: Antiviral activity against Hepatitis C virus 1b infected in human HuH7 cells assessed as inhibition of viral replication after 3 days by luciferase reporter assay; type: functional, organism-based, Hepacivirus hominis, genotype 1b, Huh-7; settings: Hepatitis C virus, genotype 1b, Huh-7, 72 h
How it was run: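 HCV 1b subgenomic luciferase reporter replicon (clone ET) cells, 2,500 per well, were exposed to a nine-point 1/4 dilution series for 3 days. Replication was read as luciferase activity. Values are means ± SD from 2 to 23 independent experiments run in quadruplicate.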

Hepatitis C virus [10] = assay: Antiviral activity against Hepatitis C virus infected in cells assessed as log reduction in viral RNA level from baseline at 4500 mg administered BID for 14 days by Replicon Assays; type: functional, Hepacivirus hominis

Question: With CC1CCC(C(=O)N(c2cc(-c3ccccc3)sc2C(=O)[O-])C2CCC(O)CC2)CC1.[Na+] (stereo unspecified) [VCH-759] as the compound, how does the FC (Hepatitis C virus [1]) read?
Answer: The FC was 2.5.

Question: With CC(=O)N1c2ccccc2NC2=C(C(=O)CC(C)(C)C2)C1c1ccc(Cl)cc1Cl (stereo unspecified) as the compound, how does the IC50 [2] read?
Answer: The IC50 was over 100 µM.

Question: What about the CC50 at 120 h [3] of the same compound?
Answer: The CC50 at 120 h was 32 µM.

Question: What about the CC50 at 72 h [4] of the same compound?
Answer: The CC50 at 72 h was 32 µM.

Question: And the IC50 [5]?
Answer: The IC50 was over 100 µM.

Question: What about the IC50 [6] of the same compound?
Answer: Its IC50 is over 32 µM.

Question: And the IC50 (DNA polymerase beta)?
Answer: The IC50 was over 100 µM.

Question: What about the IC50 [7] of the same compound?
Answer: The IC50 was over 100 µM.

Question: What about the inhibition [8] of the same compound?
Answer: Its inhibition is 30%.

Question: And the EC50 (Hepatitis C virus [9])?
Answer: The EC50 was over 32 µM.

Question: With [N-]=[N+]=N[C@]1(CO)O[C@@H](n2ccc(N)nc2=O)[C@H](O)[C@@H]1O [4'-AZIDOCYTIDINE] as the compound, how does the FC (Hepatitis C virus [10]) read?
Answer: Its FC is 3.7.
